Assay results: ChEMBL document CHEMBL4715822, “Structure-based lead optimization to improve antiviral potency and ADMET properties of phenyl-1H-pyrrole-carboxamide entry inhibitors targeted to HIV-1 gp120” (Eur J Med Chem, 2018)
Converted amounts (≈) assume the structure as drawn.

Experiments:
[1] = Solubility in 5% DMSO at pH 7.4 at 500 uM incubated for 90 mins in shaker by spectrophotometry; format: physicochemical
Summary of the method: (§1)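 DMSO stock diluted to 500 μM in universal aqueous buffer pH 7.4 with 2 or 5% DMSO final; quadruplicate, 90 min shaking at room temperature in filter plate, vacuum filtered; filtrate in 20% acetonitrile read by UV absorbance at six wavelengths. Filtrate/standard ratio binned as ~500, 100–500 or <100 μM.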

Cytochrome P450 2B6 = target: T1, Cytochrome P450 2B6 (Homo sapiens, UniProt P20813); assay: Inhibition of human liver microsome CYP2B6 using bupropion as substrate incubated for 20 mins by LC-MS/MS analysis; format: ADME, microsomes
T1 sequence (P20813 whole entry): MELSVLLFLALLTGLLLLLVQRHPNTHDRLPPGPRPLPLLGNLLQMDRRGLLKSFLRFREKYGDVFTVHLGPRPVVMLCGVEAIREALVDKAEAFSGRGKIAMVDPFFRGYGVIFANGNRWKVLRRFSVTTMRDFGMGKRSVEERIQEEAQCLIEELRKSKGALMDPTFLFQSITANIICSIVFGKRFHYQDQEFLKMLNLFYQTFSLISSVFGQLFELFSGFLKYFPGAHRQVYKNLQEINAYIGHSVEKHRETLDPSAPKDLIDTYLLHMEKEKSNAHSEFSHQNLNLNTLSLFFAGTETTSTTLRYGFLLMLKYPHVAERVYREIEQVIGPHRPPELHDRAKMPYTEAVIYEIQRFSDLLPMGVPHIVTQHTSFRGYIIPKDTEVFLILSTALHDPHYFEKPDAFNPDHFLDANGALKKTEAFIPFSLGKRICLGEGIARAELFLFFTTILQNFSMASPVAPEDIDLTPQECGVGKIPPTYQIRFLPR

[2] = Metabolic stability in human liver microsomes assessed as parent compound remaining at 3 uM incubated for 120 mins by LC-MS/MS analysis; format: ADME, Microsome; conditions: read-out: Stabilty
[3] = Metabolic stability in human liver microsomes assessed as intrinsic clearance at 3 uM incubated for 120 mins by LC-MS/MS analysis; format: ADME, Microsome; conditions: read-out: CLH
[4] = Protein binding in human plasma assessed as unbound fraction at 5 uM by LC-MS/MS analysis; format: ADME, cell-free
[5] = Induction viral infection in pseudovirus HIV1 ADA infected in dog Cf2Th-CCR5 cells incubated for overnight followed by pretreated for 30 mins and added to cells measured after 48 hrs by luciferase-based assay; format: cell-based; conditions: human immunodeficiency virus 1, cf2th-ccr5, 48.5 h
[6] = Apparent permeability across basolateral to apical side in human Caco2 cells incubated for 2 hrs by LC-MS/MS analysis; format: ADME, cell-based, Caco-2; conditions: Caco-2
Summary of the method: (§2)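 Caco-2 monolayers grown three weeks to differentiate; compound in transport buffer pH 7.4 (glucose, 10 mM HEPES, HBSS) added apical (A-B) or basal (B-A) side, with or without 100 μM verapamil; 2 h incubation, both sides sampled. Lucifer yellow 100 μM on A side checks integrity (≤2% transport). Papp = (dQ/dt)/(C0 × A); efflux ratio = Papp(B→A)/Papp(A→B).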

[7] = Cytotoxicity against human MT2 cells assessed as reduction in cell viability incubated for 4 days by XTT assay; format: cell-based; conditions: MT2 cells, time 4 day
[8] = Apparent permeability across apical to basolateral side in human Caco2 cells incubated for 2 hrs by LC-MS/MS analysis; format: ADME, cell-based, Caco-2; conditions: Caco-2; summary of the method: as §2
Cytochrome P450 3A4 = Cytochrome P450 3A4 (Homo sapiens, UniProt P08684); assay: Inhibition of human liver microsome CYP3A4 using midazolam as substrate incubated for 20 mins by LC-MS/MS analysis; format: ADME, microsomes
Cytochrome P450 2C19 = Cytochrome P450 2C19 (Homo sapiens, UniProt P33261); assay: Inhibition of human liver microsome CYP2C19 using mephenytoin as substrate incubated for 20 mins by LC-MS/MS analysis; format: ADME, microsomes
[9] = Cytotoxicity against dog Cf2Th-CCR5 cells assessed as reduction in cell viability incubated for 48 hrs by XTT assay; format: cell-based, Canis lupus familiaris; conditions: Cf2Th-CCR5 cells
[10] = Solubility in 2 % DMSO at pH 7.4 at 500 uM incubated for 90 mins in shaker by spectrophotometry; format: physicochemical; summary of the method: as §1
[11] = Cytotoxicity against human PBMC cells assessed as reduction in cell viability incubated for 1 hr followed by complete medium addition and measured after 48 hrs by XTT assay; format: cell-based
[12] = Cytotoxicity against human TZM-bl cells assessed as reduction in cell viability incubated for 3 days by XTT assay; format: cell-based; conditions: TZM-bl cells, time 3 day
[13] = system: Human immunodeficiency virus 1; assay: Antiviral activity against pseudovirus HIV-1 HXB-2 harboring Env I424F mutant infected in human U87.CD4.CXCR4 cells assessed as reduction in viral infection pretreated for 30 mins before viral infection and measured after 3 days by luciferase based assay; format: functional, cell-based, M:B_HXB2R
Summary of the method: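 Pseudoviruses made in HEK293T by co-transfecting an Env-deleted backbone (pSG3Δenv or pNL4-3.Luc.R-.E-) with an HXB-2 Env plasmid carrying single or double substitutions; Env sequences confirmed by sequencing. Virus pretreated 30 min with graded compound, added to U87-CD4-CXCR4 cells (1 × 10⁴/well, plated overnight), incubated 3 days. Cells lysed, luciferase measured, IC50 calculated.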

Chain of Cytochrome P450 2C19 (P33261 whole entry): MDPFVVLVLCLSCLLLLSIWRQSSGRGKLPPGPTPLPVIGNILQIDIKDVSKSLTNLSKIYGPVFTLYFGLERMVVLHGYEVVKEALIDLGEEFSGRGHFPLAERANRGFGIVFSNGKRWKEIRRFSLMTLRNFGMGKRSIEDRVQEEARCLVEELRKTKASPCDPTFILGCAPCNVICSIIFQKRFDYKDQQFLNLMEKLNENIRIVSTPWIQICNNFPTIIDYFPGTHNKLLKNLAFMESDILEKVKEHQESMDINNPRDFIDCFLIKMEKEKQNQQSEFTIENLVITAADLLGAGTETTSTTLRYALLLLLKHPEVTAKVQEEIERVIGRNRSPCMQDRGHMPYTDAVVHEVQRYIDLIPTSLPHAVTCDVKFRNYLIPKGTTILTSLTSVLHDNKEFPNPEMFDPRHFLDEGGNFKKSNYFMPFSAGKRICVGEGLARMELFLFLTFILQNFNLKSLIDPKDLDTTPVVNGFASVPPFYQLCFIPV
Chain of Cytochrome P450 3A4 (P08684 whole entry): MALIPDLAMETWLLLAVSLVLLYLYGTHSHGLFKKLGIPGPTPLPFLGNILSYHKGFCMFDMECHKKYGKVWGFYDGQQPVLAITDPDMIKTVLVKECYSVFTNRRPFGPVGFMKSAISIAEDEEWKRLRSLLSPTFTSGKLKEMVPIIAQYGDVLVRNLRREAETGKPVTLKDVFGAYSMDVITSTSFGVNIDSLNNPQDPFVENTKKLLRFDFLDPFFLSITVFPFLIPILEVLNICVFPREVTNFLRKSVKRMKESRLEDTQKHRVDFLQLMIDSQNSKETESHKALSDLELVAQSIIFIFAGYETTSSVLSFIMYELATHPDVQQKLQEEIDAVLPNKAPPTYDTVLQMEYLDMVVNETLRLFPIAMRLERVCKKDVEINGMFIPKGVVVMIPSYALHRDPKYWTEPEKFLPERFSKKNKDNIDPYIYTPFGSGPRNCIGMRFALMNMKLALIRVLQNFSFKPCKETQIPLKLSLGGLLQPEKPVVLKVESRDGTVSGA

**Q.** Which solubility kinetic at […], 500 µM [1] does the source give for `NC[C@H](NC(=O)c1ccc(-c2ccc(C(F)(F)F)c(F)c2)[nH]1)c1nc(CO)cs1` here?
**A.** 100 µM (≈ 42.8 µg/mL)

**Q.** And the IC50 (Cytochrome P450 2B6)?
**A.** > 25 µM

**Q.** And the remaining at 2 h, 3 µM [2]?
**A.** 88.5%

**Q.** What about the microsomal CLint at 3 µM [3] of the same molecule?
**A.** 1.8 µL/min/mg

**Q.** What about the fraction unbound at 5 µM [4] of the same molecule?
**A.** 0.00949

**Q.** And the Activity [5]?
**A.** Non-Toxic

**Q.** What about the Papp B→A at 2 h [6] of the same molecule?
**A.** 17.7 ×10⁻⁶ cm/s

**Q.** And the CC50 at 96 h [7]?
**A.** 22.1 µM

**Q.** And the Papp A→B at 2 h [8]?
**A.** 0.602 ×10⁻⁶ cm/s

**Q.** And the IC50 (Cytochrome P450 3A4)?
**A.** > 25 µM

**Q.** And the IC50 (Cytochrome P450 2C19)?
**A.** > 25 µM

**Q.** What about the CC50 at 48 h [9] of the same molecule?
**A.** 34 µM

**Q.** What about the solubility kinetic at […], 500 µM [10] of the same molecule?
**A.** 100 µM (≈ 42.8 µg/mL)

**Q.** And the CC50 at 49 h [11]?
**A.** 38.7 µM

**Q.** And the CC50 at 72 h [12]?
**A.** 21.9 µM

**Q.** And the IC50 [13]?
**A.** 0.88 µM
